MrgX1 allo act: allosterically activates human MrgX1 receptor signaling; Q96LB2; MrgX1-HEK293, Fluo-4 calcium flux, FDSS; stronger effect = higher value; B-score at 10 µM; 310,000 tested, 0.63% active; AID 588675;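 active = plate-corrected calcium response at least 3 library SD above typical, normal starting fluorescence, not activating the receptor alone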;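 also: compound read alongside a low EC10 to EC30 dose of BAM8-22 agonist; peak minus trough fluorescence over baseline measured at the second addition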
Target sequence (Q96LB2 whole entry, looked up): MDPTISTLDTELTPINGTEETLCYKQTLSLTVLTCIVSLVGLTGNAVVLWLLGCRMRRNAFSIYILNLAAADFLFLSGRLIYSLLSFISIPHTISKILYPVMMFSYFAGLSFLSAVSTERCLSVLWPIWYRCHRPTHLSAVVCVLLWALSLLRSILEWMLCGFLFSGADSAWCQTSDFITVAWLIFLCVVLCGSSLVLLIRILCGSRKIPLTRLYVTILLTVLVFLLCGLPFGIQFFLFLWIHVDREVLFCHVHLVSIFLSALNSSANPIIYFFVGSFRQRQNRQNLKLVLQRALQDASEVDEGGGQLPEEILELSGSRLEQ
RGS4 inh: human RGS4 inhibition. P49798. HEK293 M3R/RGS4 inducible, Fluo-4 calcium flux; stronger effect = higher value; triggered by carbachol at its EC20. B-score at 10 µM. 310,000 tested, 0.45% active. AID 463165;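 active = B-score, a plate-corrected calcium signal, over three deviations above library mean, with baseline fluorescence within five deviations of library mean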;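 also: RGS4 expression induced by doxycycline in cells with stable M3 receptor; B-score is computed from the integrated fluorescence ratio over baseline after carbachol; higher B-score means a larger calcium signal and so more RGS4 inhibition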
Target sequence (P49798 whole entry, looked up): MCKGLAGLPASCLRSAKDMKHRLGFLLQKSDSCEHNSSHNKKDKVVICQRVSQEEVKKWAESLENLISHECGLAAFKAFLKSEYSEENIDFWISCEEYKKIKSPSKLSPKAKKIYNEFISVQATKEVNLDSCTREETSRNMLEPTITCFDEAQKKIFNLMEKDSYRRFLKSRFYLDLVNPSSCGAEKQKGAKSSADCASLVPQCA
MrgX1 agonist: activates human MrgX1 receptor signaling; B-score at 10 µM; MrgX1-HEK293 cells, Fluo-4 calcium fluorescence, agonist mode; stronger effect = higher value; AID 588627; 310,000 tested, 0.44% active; Q96LB2;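 active = calcium response B-score plate-corrected fluorescence ratio at least 3 library SD, with starting fluorescence B-score inside 5 SD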
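System – MrgX1-expressing HEK293 cells · Incubation – cells plated overnight, dye loaded 0.5 h 37 °C, 0.5 h room temperature · Technique – kinetic Fluo-4 NW fluorescence of intracellular calcium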
MrgX1 antag: human MrgX1 receptor antagonism, primary screen. Q96LB2. MRGX1-HEK293 calcium flux, Fluo-4, BAM8-22 antagonism; stronger effect = lower value. B-score at 10 µM. 310,000 tested, 1.3% active. AID 588676;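 active = calcium-response B-score plate-corrected more than 3 library SD below zero, starting fluorescence within 5 deviations, no agonist response on first addition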;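 also: peak minus trough fluorescence over baseline after final BAM8-22 challenge near maximal dose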
RGS4 pot: RGS4 potentiation or activation. 310,000 tested, 0.92% active. B-score at 10 µM. AID 463111. HEK293 M3R/inducible RGS4, carbachol calcium flux Fluo4; stronger effect = lower value;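 active = B-score of the integrated calcium signal more than 4 SD below the library mean, with starting fluorescence not abnormally high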;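 also: negative B-score means reduced calcium response which marks RGS4 activation or potentiation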
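Test system: HEK293 cells with stable M3R and inducible RGS4; also added: carbachol at ECmax as muscarinic agonist stimulus; schedule: dye loading 30 min 37 °C, buffer rest 30 min RT; technique: kinetic calcium fluorescence imaging with Fluo4-AM dye, 2 µM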
* marks the source's active call; other numbers are inactive results; i = inactive; . = no result given. The list is not random: actives were taken first. Their share in the collection is about 3.5%.

SMILES	MrgX1 allo act	RGS4 inh	MrgX1 agonist	MrgX1 antag	RGS4 pot
COc1ccc(CNC(=O)CN(Cc2ccc(F)cc2)C(=O)CCC(=O)Nc2nccs2)cc1	i	i	i	i	i
Brc1ccc(-c2c[n+]3c(n2-c2ccccc2)SCC3)cc1	i	i	i	i	i
CN(C)CCNc1oc(COc2ccc(Cl)cc2Cl)nc1C#N	i	i	i	-6.54*	i
Clc1ccc(OCc2nnc(SCc3nnc(-c4ccccc4)o3)o2)c(Cl)c1	i	i	i	i	-9.66*
CCC(CC)C1C(C#N)=C(N)Oc2cc(C)oc(=O)c21 (configuration not stated)	i	i	i	i	i
O=C(CCOc1ccccc1)Nc1ccnn1C1CCN(Cc2ccc(F)cc2)CC1	i	i	i	i	i
CC(=O)Nc1ccc(SCC(=O)OCC(=O)NC(=O)NCCC(C)C)cc1	i	i	i	-7.35*	i
CN1CCN(C2=Cc3ccccc3Sc3cc(F)c(Cl)cc32)CC1	i	i	i	i	-10.4*
Cc1ccccc1C(=O)NC(=S)Nc1ncccn1	i	i	i	i	i
COc1cc(NC(=O)Cc2cccs2)cc(OC)c1	i	i	i	i	i
Cc1ccc[n+](CC(=O)c2cc3ccccc3oc2=O)c1	i	i	i	i	-9.89*
CNc1[nH]c(=O)[nH]c(=O)c1N=Nc1cc(Cl)ccc1Cl	i	i	i	i	i
O=c1c2ccccc2nc(/C=C/c2cccc([N+](=O)[O-])c2)n1CCCO	7.21*	i	i	i	i
O=[N+]([O-])c1cc(-c2nnc(Nc3ccc(O)cc3)c3ccccc23)ccc1N1CCOCC1	i	i	i	-4.73*	i
Cc1cc(N/N=C\c2ccccc2)nc(-c2ccccc2O)n1	i	i	i	i	-7.62*
CN(C)/C=C1\C(=O)N(c2ccc([N+](=O)[O-])cc2)N=C1c1ccccc1	i	i	50.4*	i	i
C=C1C(=O)C=C2CN(C(=O)c3ccccc3)[C@@](Cc3ccc(F)cc3)(C(=O)OC)[C@@H]12	i	15.4*	46.5*	i	i
CC(=O)/C(=N/Nc1ccc(Br)cc1)N1CCCc2ccccc21	i	i	i	i	-7.73*
Cc1ccccc1OC(C)C(=O)NCc1cccnc1 (configuration not stated)	i	i	i	i	i
Cc1ccc(S(=O)(=O)CCC(=O)OCC(=O)N(Cc2ccccc2)C(C)C)cc1	i	i	i	i	i
CCS(=O)(=O)N1N=C(c2cccc(NS(C)(=O)=O)c2)CC1c1ccccc1 (configuration not stated)	i	i	i	-5.49*	i
O=C(OCC(=O)N1CCN(c2ccccc2)CC1)c1cc(Cl)ccc1[N+](=O)[O-]	i	i	i	i	i
Cc1ccsc1C(=O)N1CCCC(CCC(=O)NCc2ccc(F)c(F)c2)C1 (configuration not stated)	i	i	i	i	i
COc1cc(NS(=O)(=O)c2ccc(NC(C)=O)cc2)nc(OC)n1	i	i	i	i	i
CCCCCOC(=O)Cn1c(=O)oc2ccccc21	i	i	i	i	i
SMILES	MrgX1 allo act	RGS4 inh	MrgX1 agonist	MrgX1 antag	RGS4 pot
Cc1nnc(NC(=O)C2CCN(S(=O)(=O)c3ccc(Cl)cc3)CC2)s1	i	i	i	i	i
CC(C)NC(=S)N1CCN(Cc2ccc3c(c2)OCO3)CC1	i	i	i	i	i
O=C(Nc1cccc(-c2csc(Nc3ccccc3)n2)c1)c1ccccc1	i	i	i	i	-7.34*
CC(Oc1ccc(Cl)cc1Cl)C(=O)NNC(=O)c1ccncc1 (configuration not stated)	i	i	i	i	i
CCOC(=O)c1cc2c(=O)n3ccccc3nc2n(Cc2ccco2)c1=NC(=O)c1cccc(OC)c1	i	i	i	-5.8*	-7.43*
CC(=O)c1cccc(N(C(=O)c2ccco2)C(C(=O)NC2CCCCC2)c2ccc(C)o2)c1 (configuration not stated)	i	i	i	i	i
O=C1C(c2ccccc2)=[N+]([O-])c2ccccc21	i	i	i	i	i
Cn1c(=O)c(C(=O)NNC(=O)c2ccccc2Cl)c(O)c2ccccc21	i	i	29.2*	i	i
Cc1cc(C(=O)NC2CC(C)(C)Cc3c2cnn3-c2cccc(F)c2)n(C)n1 (configuration not stated)	i	i	i	i	i
CCCOC(=O)c1c(NC(=O)/C=C/c2cnn(C)c2C)sc(C(=O)OCC)c1C	i	i	i	-4.57*	i
COc1ccc(CCNc2ccc(C(CC(N)=O)NC(=O)c3cc(OC)ccc3OC)cc2[N+](=O)[O-])cc1 (configuration not stated)	i	i	i	-5.03*	i
Cc1c(C(=O)NCCC2=CCCCC2)oc2ccc(S(=O)(=O)N3CCC4(CC3)OCCO4)cc12	i	i	i	i	-8.02*
CCn1c(SCC(=O)NCCc2ccccc2)nc2c([nH]c3ccccc32)c1=O	i	i	i	i	i
CCOC(=O)Cc1csc(NC(=O)c2cccs2)n1	i	i	i	i	i
Cc1onc(-c2c(Cl)cccc2Cl)c1C(=O)NN1CCCCCC1	i	i	i	i	-8.44*
Cc1ccc2c(N)[nH]nc2n1	i	i	i	i	i
CN1/C(=C\C=C2/SC(=S)NC2=O)C(C)(C)c2ccccc21	i	i	28.2*	i	i
Cc1ccc(NC(=O)c2ccc([N+](=O)[O-])o2)c(C)c1	i	i	i	i	i
CCOC(=O)N1CCN(c2cc(=O)n(-c3cccc(Br)c3)c(=O)[nH]2)CC1	i	i	i	i	i
Cc1ccc(S(=O)(=O)Nc2c(Cl)c(Cl)c(O)c3ccccc23)cc1	i	5.55*	i	i	i
CCOc1ccc(NC(=O)CN(C)C(=O)CCCOc2ccc(Br)cc2)cc1OCC	i	i	i	i	i
CN1C(=O)/C(=C/c2ccccc2OCc2cccc(F)c2)N(C)C1=S	i	i	i	i	-9.94*
CC(C)c1c(Cl)c(O)c(-c2ccccc2)c(=O)n1-c1ccc(F)cc1	i	i	i	-5.31*	i
